The values that follow come from ChEMBL document CHEMBL4387722.

One experiment has as its target E. coli GroEL/ES (Escherichia coli, UniProt P0A6F5). Nature of the experiment: Inhibition of Escherichia coli GroEL expressed in Escherichia coliDH5alpha/Escherichia coli GroES expressed in Escherichia coli BL21 (DE3) assessed as reduction in GroEL/GroES-mediated denatured pig heart mitochondrial MDH refolding by measuring MDH enzyme activity using sodium mesoxalate as substrate after 20 to 40 mins by spectrometric analysis.

In the next experiment the target is HSP60/HSP10 (Homo sapiens, UniProt P10809). Nature of the experiment: Inhibition of human HSP60 expressed in Escherichia coli Rosetta 2(DE3)/human HSP10 expressed in Escherichia coli Rosetta 2(DE3) pLysS cells assessed as reduction in HSP60/HSP10-mediated denatured pig heart mitochondrial MDH refolding by measuring MDH enzyme activity using sodium mesoxalate as substrate after 40 to 60 mins by spectrometric analysis.

Experiment [1] has as its target T1, Phosphotyrosine protein phosphatase (Mycobacterium tuberculosis, UniProt A0A045ISB3).
T1 sequence (A0A045ISB3 whole entry): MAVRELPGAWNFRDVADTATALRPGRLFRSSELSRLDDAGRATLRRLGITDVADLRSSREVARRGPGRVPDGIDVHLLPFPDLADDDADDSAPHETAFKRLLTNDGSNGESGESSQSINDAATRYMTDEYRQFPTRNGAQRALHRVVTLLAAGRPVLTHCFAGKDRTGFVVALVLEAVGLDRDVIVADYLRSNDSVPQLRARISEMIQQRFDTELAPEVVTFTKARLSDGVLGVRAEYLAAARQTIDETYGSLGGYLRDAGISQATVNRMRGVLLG
Nature of the experiment: Inhibition of Mycobacterium tuberculosis His-tagged PtpB expressed in Escherichia coli Rosetta 2 (DE3) using pNPP as substrate after 30 mins by spectrophotometric method.

The subject of experiment [2] is Mycobacterium tuberculosis. Briefly: Antitubercular activity against Mycobacterium tuberculosis H37Rv after 5 days at 200 uM relative to control. The class given is functional. The conditions noted are these: 120 h. In outline:
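M. tuberculosis grown in liquid culture with compound at a fixed 200 μM for 5 days. Growth inhibition expressed as percent of control.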

The target of experiment [3] is T2, Tyrosine-protein phosphatase non-receptor type 2 (Homo sapiens, UniProt P17706).
T2 sequence (P17706 whole entry): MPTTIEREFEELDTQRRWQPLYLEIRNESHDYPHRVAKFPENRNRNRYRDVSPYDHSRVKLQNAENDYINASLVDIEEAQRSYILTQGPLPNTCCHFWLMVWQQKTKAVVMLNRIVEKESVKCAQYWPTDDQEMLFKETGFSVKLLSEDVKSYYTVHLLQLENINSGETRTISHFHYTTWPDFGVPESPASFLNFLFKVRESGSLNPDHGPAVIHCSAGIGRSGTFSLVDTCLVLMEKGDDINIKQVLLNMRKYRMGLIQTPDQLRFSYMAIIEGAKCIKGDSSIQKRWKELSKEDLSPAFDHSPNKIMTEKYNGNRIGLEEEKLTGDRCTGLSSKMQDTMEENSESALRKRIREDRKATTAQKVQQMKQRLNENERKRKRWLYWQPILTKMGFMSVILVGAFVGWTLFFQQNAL
Briefly: Inhibition of human PTPN2 expressed in Escherichia coli Rosetta 2 (DE3) using pNPP as substrate after 45 mins by spectrophotometric method.

A short description of experiment [4]: Selectivity ratio of IC50 for inhibition of human HSP60 expressed in Escherichia coli Rosetta 2(DE3)/human HSP10 expressed in Rosetta 2(DE3) pLysS cells to IC50 for inhibition of Escherichia coli GroEL expressed in Escherichia coli DH5alpha/Escherichia coli GroES expressed in Escherichia coli BL21 (DE3). In outline:
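Ratio of IC50s from two analogous chaperonin-mediated refolding assays: human HSP60/10 and E. coli GroEL/ES each refold denatured malate dehydrogenase (dMDH). Refolding is followed through the recovered MDH enzymatic activity in a coupled read-out. IC50s come from dose-response testing. GroEL subunits are at 700 nM in the GroEL/ES assay.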

In experiment [5] the test system is Mycobacterium tuberculosis. Briefly: Antitubercular activity against Mycobacterium tuberculosis H37Rv after 5 days. The class given is functional, organism-based. The note with it: 120 h.
For experiment [6], the target named is T3, Tyrosine-protein phosphatase non-receptor type 1 (Homo sapiens, UniProt P18031).
T3 sequence (P18031 whole entry): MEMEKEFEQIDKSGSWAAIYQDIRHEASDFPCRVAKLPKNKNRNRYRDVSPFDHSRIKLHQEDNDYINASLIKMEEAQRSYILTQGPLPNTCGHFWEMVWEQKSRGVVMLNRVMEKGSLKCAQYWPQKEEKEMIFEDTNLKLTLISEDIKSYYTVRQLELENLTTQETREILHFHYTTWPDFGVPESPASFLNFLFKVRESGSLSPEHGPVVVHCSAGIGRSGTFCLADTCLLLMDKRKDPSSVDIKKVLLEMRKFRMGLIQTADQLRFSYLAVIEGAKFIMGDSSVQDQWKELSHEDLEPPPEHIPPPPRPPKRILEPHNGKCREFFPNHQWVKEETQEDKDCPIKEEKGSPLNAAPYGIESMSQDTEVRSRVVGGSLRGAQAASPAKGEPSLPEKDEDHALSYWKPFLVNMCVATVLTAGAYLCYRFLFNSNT
Nature of the experiment: Inhibition of human PTPN1 expressed in Escherichia coli Rosetta 2 (DE3) using pNPP as substrate after 45 mins by spectrophotometric method.

Experiment [7] concerns the target T4, Tyrosine-protein phosphatase non-receptor type 5 (Homo sapiens, UniProt P54829).
T4 sequence (P54829 whole entry): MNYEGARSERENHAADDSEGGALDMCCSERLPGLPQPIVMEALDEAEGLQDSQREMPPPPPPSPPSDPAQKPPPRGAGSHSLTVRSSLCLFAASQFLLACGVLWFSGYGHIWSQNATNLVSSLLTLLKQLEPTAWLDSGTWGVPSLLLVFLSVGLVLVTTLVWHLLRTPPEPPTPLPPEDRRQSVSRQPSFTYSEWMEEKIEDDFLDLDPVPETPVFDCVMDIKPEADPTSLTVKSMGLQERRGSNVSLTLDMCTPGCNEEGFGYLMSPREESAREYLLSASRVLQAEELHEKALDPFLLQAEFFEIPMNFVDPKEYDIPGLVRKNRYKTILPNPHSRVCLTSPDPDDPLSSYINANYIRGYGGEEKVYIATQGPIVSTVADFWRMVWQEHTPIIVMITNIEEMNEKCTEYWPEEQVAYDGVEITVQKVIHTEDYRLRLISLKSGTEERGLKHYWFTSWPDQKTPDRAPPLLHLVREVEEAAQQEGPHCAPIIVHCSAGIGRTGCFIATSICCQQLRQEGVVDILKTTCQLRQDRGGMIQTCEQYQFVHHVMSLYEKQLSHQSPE
Briefly: Inhibition of human PTPN5 expressed in Escherichia coli Rosetta 2 (DE3) using pNPP as substrate after 45 mins by spectrophotometric method.

Experiment [8] can be described thus: Selectivity index, ratio of IC50 for human PTPN1 to IC50 for Mycobacterium tuberculosis PtpB.

Chain of E. coli GroEL/ES (P0A6F5 whole entry, looked up): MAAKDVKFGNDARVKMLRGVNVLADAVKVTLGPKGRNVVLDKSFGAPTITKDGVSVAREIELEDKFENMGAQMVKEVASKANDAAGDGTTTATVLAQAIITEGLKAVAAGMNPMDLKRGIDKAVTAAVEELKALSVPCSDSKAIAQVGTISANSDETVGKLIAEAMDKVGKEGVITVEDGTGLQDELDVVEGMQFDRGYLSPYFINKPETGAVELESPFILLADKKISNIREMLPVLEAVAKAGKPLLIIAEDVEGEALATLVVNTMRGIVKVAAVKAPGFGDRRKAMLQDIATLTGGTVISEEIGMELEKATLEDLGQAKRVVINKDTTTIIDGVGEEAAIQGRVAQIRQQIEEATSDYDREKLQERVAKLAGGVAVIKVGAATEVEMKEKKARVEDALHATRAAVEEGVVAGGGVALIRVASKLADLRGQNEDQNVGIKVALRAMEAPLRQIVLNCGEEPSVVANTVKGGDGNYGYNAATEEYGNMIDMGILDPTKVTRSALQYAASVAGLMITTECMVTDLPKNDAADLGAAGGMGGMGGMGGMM
Chain of HSP60/HSP10 (P10809 whole entry): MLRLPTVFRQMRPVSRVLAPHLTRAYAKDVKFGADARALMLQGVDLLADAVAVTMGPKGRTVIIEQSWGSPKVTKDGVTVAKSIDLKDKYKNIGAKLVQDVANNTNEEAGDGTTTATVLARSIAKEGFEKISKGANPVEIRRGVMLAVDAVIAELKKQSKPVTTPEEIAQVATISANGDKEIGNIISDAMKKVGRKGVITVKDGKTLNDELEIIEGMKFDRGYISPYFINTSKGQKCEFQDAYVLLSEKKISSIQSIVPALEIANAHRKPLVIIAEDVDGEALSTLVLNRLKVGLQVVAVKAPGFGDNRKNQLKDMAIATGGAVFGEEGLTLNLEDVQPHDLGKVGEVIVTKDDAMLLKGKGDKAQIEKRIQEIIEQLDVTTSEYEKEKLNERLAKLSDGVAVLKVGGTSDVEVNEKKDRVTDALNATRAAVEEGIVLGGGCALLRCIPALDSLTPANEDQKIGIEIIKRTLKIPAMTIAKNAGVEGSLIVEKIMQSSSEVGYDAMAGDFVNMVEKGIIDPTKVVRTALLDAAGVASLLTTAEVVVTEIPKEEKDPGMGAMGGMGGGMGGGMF
Chain of HSP60/HSP10 (P61604 whole entry, further chain): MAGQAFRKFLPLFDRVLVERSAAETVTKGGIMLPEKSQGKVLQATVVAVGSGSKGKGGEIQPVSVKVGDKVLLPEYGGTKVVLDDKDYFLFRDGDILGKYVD

In the case of `O=S(=O)(Nc1ccc(-c2nc3cc(NS(=O)(=O)c4ccccc4)ccc3o2)cc1)c1ccccc1`, the IC50 is 4 µM at E. coli GroEL/ES; 80 µM at HSP60/HSP10; 18 µM in experiment [1]; 29 to 31 µM in experiment [3]; 24 µM in experiment [6]; 23 µM in experiment [7]. Further, the inhibition at 200 µM in experiment [2] was 76%. Moreover, the Ratio IC50 stood at 20 in experiment [4] and 1.3 in experiment [8]. The response in experiment [5] was half-maximal at 28 µM (EC50).
Regarding `O=S(=O)(Nc1ccc2oc(-c3ccc(NS(=O)(=O)c4ccc(Cl)s4)cc3)nc2c1)c1cccs1`, the IC50 on E. coli GroEL/ES came out at 4 µM; at HSP60/HSP10, 9.1 µM; in [1], 5.1 µM; in experiment [3] it was 31 µM; in experiment [6], 13 µM; in experiment [7], 23 µM. The same molecule registered an inhibition at 200 µM in [2] of 52%. Further, the Ratio IC50 amounted to 2.3 in experiment [4] and 2.5 in experiment [8]. Also, a half-maximal response in [5] (EC50) required 36 µM.
As to `NCc1ccc(S(=O)(=O)Nc2ccc3oc(-c4ccc(NS(=O)(=O)c5ccc(Cl)s5)cc4)nc3c2)cc1`, the IC50 turned out to be 4.6 µM at E. coli GroEL/ES; 37 µM on HSP60/HSP10; 4.4 µM in experiment [1]; 61 µM in experiment [3]; 42 µM in experiment [6]; 62 µM in experiment [7]. Besides, in experiment [2], the inhibition at 200 µM was 91%. Further, the values for the Ratio IC50 in experiment [4] and in [8] were 8 and 9.5, respectively. The same molecule displayed a 50% effective concentration (EC50) in experiment [5] of 59 µM.
Take `O=S(=O)(Nc1ccc(-c2nc3cc(NS(=O)(=O)c4cccc(O)c4)ccc3o2)cc1)c1cccc(O)c1`: the IC50 was 0.97 µM at E. coli GroEL/ES; 17 µM at HSP60/HSP10; 1.5 µM in [1]; 84 µM in experiment [3]; 38 µM in experiment [6]; 47 µM in [7]. For the same molecule, in experiment [2], 200 µM produced 80% inhibition. Further, the Ratio IC50 in [4] amounted to 18; in experiment [8], 25. Besides, a half-maximal effect in experiment [5] (EC50) was put at 84 µM.
Turning to `O=S(=O)(Nc1ccc(-c2nc3cc(NS(=O)(=O)c4ccccc4O)ccc3o2)cc1)c1ccccc1O`, the half-inhibitory concentration (IC50) came to 7.7 µM at E. coli GroEL/ES; 18 µM at HSP60/HSP10; 2.3 µM in experiment [1]; 39 µM in experiment [3]; 23 µM in experiment [6]; 25 µM in experiment [7]. In [2], this molecule yielded an inhibition at 200 µM of 79%. Further, the Ratio IC50 came out at 2.3 in experiment [4] and 10 in experiment [8]. The EC50 in [5] came out at 63 µM.
Take `CS(=O)(=O)Nc1ccc(-c2nc3cc(NS(=O)(=O)c4ccc(Cl)s4)ccc3o2)cc1`: the half-inhibitory concentration (IC50) on E. coli GroEL/ES was 14 µM; on HSP60/HSP10, 43 µM; in experiment [1] it was 37 µM; in experiment [3] it was 95 µM; in experiment [6], 52 µM; in experiment [7] it was 52 µM. The same molecule registered an inhibition at 200 µM in experiment [2] of 74%. Further, the Ratio IC50 in experiment [4] worked out at 3.1; in [8], 1.4. Moreover, the concentration giving a half-maximal response (EC50) in [5] amounted to 66 µM.
For `O=S(=O)(Nc1ccc(-c2nc3cc(NS(=O)(=O)c4ccccc4F)ccc3o2)cc1)c1ccccc1F`, the IC50 came to 20 µM at E. coli GroEL/ES; 57 µM at HSP60/HSP10; 16 µM in experiment [1]; 31 µM in [3]; 36 µM in experiment [6]; 26 µM in [7]. The inhibition at 200 µM in experiment [2] amounted to 54%. For the same molecule, the Ratio IC50 stood at 2.9 in experiment [4] and 1.6 in experiment [8]. In [5], this molecule returned an EC50 of 45 µM.
